Laboratory results taken from ChEMBL document CHEMBL4017544 (J Med Chem, 2017).

Assay: Drug level in Wistar rat plasma treated with 1-Hydroxyl-2-cyano-3-(4-(methyl-L-glutaminate-N5-yl)-benzyloxy)-12-oxo-oleana-2(3),9(11)-dien-28-oic Acid Methyl Ester assessed as esterase-mediated metabolite formation at 100 uM after 8 hrs by HPLC analysis
Assay type: ADME
Procedure, shortened: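 Plasma, and kidney and liver homogenates in PBS, from three Wistar rats; substrate added at 100 μM at 37 °C; metabolite measured by HPLC every 60 min for 8 h; mean ± SD of three experiments.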

Drug metabolism: Metabolite_Detected
Compound: COC(=O)[C@]12CCC(C)(C)C[C@H]1[C@H]1C(=O)C=C3[C@@]4(C)[C@@H](O)C(C#N)=C(OCc5ccc(NC(=O)CC[C@H](N)C(=O)O)cc5)C(C)(C)[C@@H]4CC[C@@]3(C)[C@]1(C)CC2
